Test results as given in PMC3394096 (Investigational New Drugs, 2011).
Entries after “also recorded” stand apart in the source; their conditions may differ. Marks after values point to notes of the source that are not given here.

Experiments:
xenograft tumors = conditions: mice, multi-dose regimen; background statement, ref not given; cited from earlier work
Ca125 antigen = experiment: Phase I serum Ca125 antigen; format: in vivo, human; conditions: ovarian cancer patient with prolonged stable disease
A2780 (ovarian cancer) = conditions: cited from earlier work
other kinesins = conditions: background statement, ref not given; cited from earlier work
[1] = Phase I plasma pharmacokinetics, 24-hour continuous IV infusion; format: in vivo, human
In short: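 Test compound given to patients as a 24 h continuous IV infusion in 21-day cycles. Plasma sampled predose, at 1, 3, 6, 12, 16 and 24 h, then at 24.5–96 h from infusion start. Extraction used pH 10.7 carbonate buffer with MTBE:hexane, then HPLC-MS/MS in positive ion mode; standard curve 1–200 ng/mL. t1/2 from an unweighted single-exponential fit to the log-linear terminal phase. AUC(0-∞) by linear up/log down with extrapolation. Clearance calculated as dose/AUC.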

[2] = system: human ovarian carcinoma cells; conditions: treated human ovarian carcinoma cells; cited from earlier work
KB-3-1 (cervical cancer) = conditions: cited from earlier work
KSP = conditions: read-out: IC50 (KSP); background statement, ref not given; cited from earlier work
HCT116 (colon cancer) = conditions: cited from earlier work
solid tumors = experiment: Phase I tumor response; format: in vivo, human
In short: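 Patients with measurable taxane-resistant solid tumors received a 24 h continuous IV infusion every 21 days, with serial radiologic assessments. At baseline, longest diameters were summed for up to five lesions per organ and ten in total. Lesions had to measure ≥20 mm by conventional techniques or ≥10 mm by spiral CT. Response and progression were graded by RECIST v1.0.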

[3] = Phase I safety, dose-limiting toxicity and maximum tolerated dose; format: in vivo, human
[4] = Phase I urinary recovery of unchanged drug; format: in vivo, human; conditions: on average, at the highest dose levels
In short: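 Urine collected during the 24 h infusion at 0–4, 4–8, 8–12 and 12–24 h, then at 24–28, 28–32, 32–36 and 36–48 h from infusion start. Unchanged test compound concentration and urine volume per interval gave total urinary recovery as percentage of dose. Calculated for subjects at the highest dose levels.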

[5] = 12 mg/m^2/24 h, treatment-related, all cycles (n=47)
[6] = 17 mg/m^2/24 h, treatment-related, all cycles (n=47)
[7] = 24 mg/m^2/24 h, treatment-related, all cycles (n=47)
[8] = 48 mg/m^2/24 h, treatment-related, all cycles (n=47)

Question: With `CN1CC[C@H](N(C)C(=O)N2CC(c3cc(F)ccc3F)=C[C@@]2(CO)c2ccccc2)[C@H](F)C1` [MK-0731, (2S)-4-(2,5-difluorophenyl)-n-[(3R,4S)-3-fluoro-1-methylpiperidin-4-yl]-2-(hydroxymethyl)-N-methyl-2-phenyl-2,5-dihydro-1H-pyrrole-1-carboxamide] as the molecule, how does the “growth of xenograft tumors” value (xenograft tumors) read?
Answer: Its value is “inhibited to a similar degree”.

Question: What about the “levels of the Ca125 antigen” value (Ca125 antigen) of the same molecule?
Answer: Its value is “No decreases”.

Question: And the proliferation (A2780 (ovarian cancer))?
Answer: Its proliferation is “inhibits proliferation”.

Question: What about the “selectivity for KSP compared with other kinesins” value (other kinesins) of the same molecule?
Answer: Its value is > 20,000 fold.

Question: And the “dose dependence of end of infusion concentrations and AUC” value ([1]; 6 to 48 mg/m^2/24 h)?
Answer: Its value is “increase approximately dose proportionally; also recorded: increased approximately proportionately to the dose administered”.

Question: What about the “AUC (±SD)” value ([1]; at the MTD (17 mg/m^2/24 h)) of the same molecule?
Answer: The value was 10.5 (±7.3) μM × hour.

Question: And the “clearance (±SD)” value ([1]; at the MTD (17 mg/m^2/24 h))?
Answer: The value was 153 mL/min.

Question: What about the spindle pole separation [2] of the same molecule?
Answer: Its spindle pole separation is “inhibits spindle pole separation”.

Question: What about the proliferation (KB-3-1 (cervical cancer)) of the same molecule?
Answer: The proliferation was “inhibits proliferation”.

Question: What about the IC50 (KSP) of the same molecule?
Answer: The IC50 was 2.2 nM.

Question: What about the proliferation (HCT116 (colon cancer)) of the same molecule?
Answer: Its proliferation is “inhibits proliferation”.

Question: What about the “Number of cycles, patient with stable disease” value (solid tumors; 17 mg/m^2/24 h, non-small cell lung cancer) of the same molecule?
Answer: Its value is 12 ^a cycles.

Question: And the “Number of cycles, patient with stable disease” value (solid tumors; 17 mg/m^2/24 h, ovarian cancer)?
Answer: The value was 11 ^a cycles.

Question: What about the “patients with prolonged stable disease” value (solid tumors; 17 mg/m^2/24 h, part 2) of the same molecule?
Answer: The value was “four”.

Question: What about the “objective tumor response (RECIST)” value (solid tumors; all patients) of the same molecule?
Answer: The value was “no objective tumor responses; also recorded: no partial or complete responses”.

Question: What about the “toxicities, part 1” value ([3]; 12 mg/m^2) of the same molecule?
Answer: The value was “no further toxicities were observed”.

Question: What about the “Leukopenia, Grade 2, %” value [3, 5] of the same molecule?
Answer: The value was 2.1%.

Question: And the “Neutropenia, Grade 2, %” value [3, 5]?
Answer: The value was 2.1%.

Question: What about the “Vomiting, Grade 2, %” value [3, 5] of the same molecule?
Answer: The value was 2.1%.

Question: And the “DLT, part 1” value ([3]; 17 mg/m^2, six patients)?
Answer: Its value is “none experienced DLT”.

Question: What about the “DLTs, part 2” value ([3]; 17 mg/m^2/24 h, 22 patients) of the same molecule?
Answer: The value was “no DLTs”.

Question: What about the “Hypophosphatemia, Grade 2, %” value [3, 6] of the same molecule?
Answer: The value was 2.1%.

Question: What about the “Leukopenia, Grade 3, %” value [3, 6] of the same molecule?
Answer: The value was 2.1%.

Question: What about the “Thrombocytopenia, Grade 2, %” value [3, 6] of the same molecule?
Answer: Its value is 2.1%.

Question: What about the “Leukopenia, Grade 2, %” value [3, 7] of the same molecule?
Answer: The value was 2.1%.

Question: What about the “Neutropenia, Grade 2, %” value [3, 7] of the same molecule?
Answer: The value was 2.1%.

Question: What about the “Neutropenia, Grade 3, %” value [3, 7] of the same molecule?
Answer: The value was 2.1%.

Question: And the “Hyperglycemia, Grade 3, %” value [3, 8]?
Answer: The value was 2.1%.

Question: What about the “Hypocalcemia, Grade 2, %” value [3, 8] of the same molecule?
Answer: The value was 2.1%.

Question: And the “Hypophosphatemia, Grade 2, %” value [3, 8]?
Answer: The value was 2.1%.

Question: What about the “Leukopenia, Grade 2, %” value [3, 8] of the same molecule?
Answer: The value was 2.1%.

Question: What about the “Leukopenia, Grade 3, %” value [3, 8] of the same molecule?
Answer: The value was 2.1%.

Question: What about the “Mucosal Inflammation, Grade 2, %” value [3, 8] of the same molecule?
Answer: The value was 2.1%.

Question: And the “Nausea, Grade 3, %” value [3, 8]?
Answer: The value was 2.1%.

Question: What about the “Thrombocytopenia, Grade 2, %” value [3, 8] of the same molecule?
Answer: The value was 2.1%.

Question: What about the “Vomiting, Grade 3, %” value [3, 8] of the same molecule?
Answer: Its value is 2.1%.

Question: And the maximum tolerated dose ([3]; 24-hour IV infusion, 21-day cycles)?
Answer: Its maximum tolerated dose is 17 mg/m^2.

Question: And the neuropathy ([3]; all doses)?
Answer: The neuropathy was “without the development of neuropathy”.

Question: And the “dose recovered in urine as unchanged drug” value [4]?
Answer: Its value is “less than 4%”.

Question: Which “growth of xenograft tumors” value (xenograft tumors) does the source give for `CC(=O)O[C@H]1C(=O)[C@@]2(C)[C@H]([C@H](OC(=O)c3ccccc3)[C@]3(O)C[C@H](OC(=O)[C@H](O)[C@@H](NC(=O)c4ccccc4)c4ccccc4)C(C)=C1C3(C)C)[C@]1(OC(C)=O)CO[C@@H]1C[C@@H]2O` [paclitaxel, reference compound] here?
Answer: The value was “inhibited to a similar degree”.
